{"data": "Published values pooled from the literature", "target": "Serine/threonine-protein kinase PAK 1 (PAK1, Homo sapiens, UniProt Q13153)", "note": "Compare with care: the assays were run in different laboratories."}
{"Structure (SMILES)": "N#Cc1ccc(NC(=O)Nc2ccccc2)cc1", "assay": "cell-free assay, competition with immobilised ligand", "setting": "25 µM", "quantity": "remaining binding", "result": "92%"}
{"Structure (SMILES)": "C[C@H]1CC[C@H](n2c3cnccc3c3cnc(Nc4ccc5c(n4)CCN(C(=O)CO)C5)nc32)CC1", "assay": "cell-free assay", "setting": "1 µM", "quantity": "remaining signal", "result": "100%"}
{"Structure (SMILES)": "CC#CC(=O)N1CCC[C@H]1c1nc(-c2ccc(C(=O)Nc3ccccn3)cc2)c2c(N)nccn12", "assay": "enzyme activity, inhibitor", "setting": "1 µM", "quantity": "inhibition", "result": "1%"}
{"Structure (SMILES)": "CCCCC(=O)Nc1ccc(-c2ccc3ncn(CCC)c(=O)c3c2)cn1", "assay": "binding, competition with immobilised ligand", "setting": "0.5 µM", "quantity": "remaining binding", "result": "97%"}
{"Structure (SMILES)": "COc1ccc2oc(-c3ccc4nc(N)oc4c3)c/c(=N\\c3ccccc3NC(=O)CCN)c2c1", "assay": "binding", "setting": "1 µM", "quantity": "remaining binding", "result": "104%"}
{"Structure (SMILES)": "C1=C/COCc2cc(ccc2OCCN2CCCC2)Nc2nccc(n2)-c2cccc(c2)COC/1", "assay": "binding", "setting": "0.1 µM", "quantity": "remaining binding", "result": "100%"}
{"Structure (SMILES)": "COc1ccc2[nH]c3c4[nH]c5ccc(OC)cc5c4c4c(c3c2c1)C(=O)NC4=O", "assay": "binding", "setting": "1 µM", "quantity": "remaining binding", "result": "70%"}
{"Structure (SMILES)": "C=CC(=O)N1CCC([C@@H]2CCNc3c(C(N)=O)c(-c4ccc(Oc5ccccc5)cc4)nn32)CC1", "assay": "enzyme activity, inhibitor", "setting": "1 µM", "quantity": "inhibition", "result": "9%"}
